Measurements from different studies.

| SMILES | system | conditions | half-life |
| --- | --- | --- | --- |
| CCOc1ccc(N(C)S(=O)(=O)c2cc(Cl)sc2C(=O)Nc2cc(Cl)cc(C(=O)O)c2)cc1OC | male C57BL/6 mouse, brain | intraperitoneal, 10 mg/kg | 33.5 min |
| O=[N+]([O-])c1ccc(-c2ccc(O)cc2)c2cccnc12 | male CD-1 mouse, plasma | intravenous, 1 mg/kg | 7.56 min |
| COc1cc2c(NC3CCN(CCCC(=O)NCCCCCCCCCCCC(=O)N[C@H](C(=O)N4C[C@H](O)C[C@H]4C(=O)NCc4ccc(-c5scnc5C)cc4)C(C)(C)C)CC3)nc(N3CCC(F)(F)CC3)nc2cc1OCCCN1CCCC1 | male C57BL/6 mouse, plasma | intraperitoneal, 50 mg/kg, single dose | 90 min |
| CC(C(=O)Nc1c(F)cccc1F)N1CCN(c2ccccc2)CC1 (stereo not shown) | female C57BL/6 mouse, plasma | intraperitoneal, 10 mg/kg | ~33 min |
| CCN1CCN(Cc2ccc(NC(=O)c3ccc(C)c(NC(=O)c4cncc(-c5cccs5)c4)c3)cc2C(F)(F)F)CC1 | mouse, plasma | intraperitoneal, 15 mg/kg, single dose | 145 min |
| CC1=NN(/C(=N/c2nnc(C)s2)Nc2ccc(C)c(C)c2)C(c2cc(F)c(F)c(F)c2)S1 (stereo not shown) | male CD-1 mouse, plasma | oral, 30 mg/kg | 131 min |
| CC(=O)O[C@@]12CO[C@@H]1C[C@H](O)[C@@]1(C)C(=O)[C@H](O)C3=C(C)[C@@H](OC(=O)[C@H](O)[C@@H](NC(=O)OC(C)(C)C)c4ccccc4)C[C@@](O)([C@@H](OC(=O)c4ccccc4)[C@H]21)C3(C)C | male Kunming mouse, lung | oral, 20 mg/kg | 36 min |
| CN1CCN(C(=O)[C@H](CCCN[C@@H]2C[C@H]2c2ccc(F)cc2)NC(=O)c2ccc(-n3ccnn3)cc2)CC1 | CD-1 mouse, plasma | intravenous, 3 mg/kg | 340 min |
| C=CS(=O)(=O)c1ccc(Nc2nc(OCC3CCCCC3)c3nc[nH]c3n2)cc1 | male BALB/c mouse, plasma | intravenous, 20 mg/kg, single dose | 316 min |
| COc1cc(C(=O)OCCCN2CCCN(CCCOC(=O)c3cc(OC)c(OC)c(OC)c3)CC2)cc(OC)c1OC | male CD-1 mouse, brain | subcutaneous | 50.4 min |
| O=C(ONc1nc2nonc2nc1Nc1ccccc1F)c1ccc(OC(F)(F)F)cc1 | male C57BL/6 mouse, plasma | oral, 10 mg/kg | 15 to 27 min |
| CC(C)C[C@H](NC(=O)[C@@H]1COCCCCCC(=O)N2C[C@H](F)C[C@H]2C(=O)N1)C(=O)[C@@]1(C)CO1 | male BALB/c mouse, plasma | oral, 150 mg/kg | 47.4 min |
| Nc1ncn([C@H]2C[C@H](O)[C@@H](CO)O2)c(=O)n1 | female C57BL/6 mouse, plasma | intravenous, 0.4 mg/kg | 46.2 min |
